# Bioassay records as filed in PubChem.
# Shown are actives, neighbours in structure and some others; about 1.5% of the full set was active somewhere.
# Rev-erbA mod: modulators of Rev-erb alpha DNA binding, primary screen, biochemical, FITC-DNA, fluorescence polarization, uHTS | Nuclear receptor subfamily 1 group D member 1 (Homo sapiens), P20393 | activity, % at 10 µM | actives 0.79% (n = 370,000) | Rev-erbα–FITC-DNA binding, 90 min;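 active = activity above about 14%, limit read from the data; passing the limit was not always enough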
# Target sequence (P20393 whole entry, looked up): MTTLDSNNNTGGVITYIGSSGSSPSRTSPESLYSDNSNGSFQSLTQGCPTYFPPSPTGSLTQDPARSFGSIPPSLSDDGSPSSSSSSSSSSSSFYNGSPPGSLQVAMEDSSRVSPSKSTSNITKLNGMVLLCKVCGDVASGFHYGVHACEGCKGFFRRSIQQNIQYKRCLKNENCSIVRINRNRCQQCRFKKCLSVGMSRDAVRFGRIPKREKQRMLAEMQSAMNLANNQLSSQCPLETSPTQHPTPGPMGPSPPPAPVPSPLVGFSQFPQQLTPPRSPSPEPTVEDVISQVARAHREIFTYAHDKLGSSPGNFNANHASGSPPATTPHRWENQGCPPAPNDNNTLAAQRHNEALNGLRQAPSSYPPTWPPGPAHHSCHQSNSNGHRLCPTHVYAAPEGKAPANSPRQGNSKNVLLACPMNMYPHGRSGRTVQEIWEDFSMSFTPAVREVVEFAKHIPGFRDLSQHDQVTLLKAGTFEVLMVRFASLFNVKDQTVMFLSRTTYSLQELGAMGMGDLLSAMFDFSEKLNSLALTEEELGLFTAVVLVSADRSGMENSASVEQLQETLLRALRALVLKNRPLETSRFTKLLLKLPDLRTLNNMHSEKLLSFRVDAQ
# CSN inh: inhibitors of CSN-mediated cullin deneddylation, primary screen, biochemical, fluorescence polarization, uHTS. COP9 signalosome complex subunit 5 (Homo sapiens), Q92905. Purified CSN, SCF-Nedd8-OG deneddylation. inhibition, % at 12.5 µM. actives 0.38% (n = 360,000). AID 651999, 2013;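 active = pattern-corrected inhibition above about 35%, with an unprinted fluorescence ratio check between 0.5 and 1.5, limit read from the data, passing the limit was not always enough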
#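 Detection – fluorescence polarization · System – HEK293T-derived human Csn5 enzyme · Controls – substrate-only high control, full reaction low control · Timing – 90 min, room temperature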
# aDG glyco up: activators of alpha-DG glycosylation, primary screen, uHTS, Pro5-aDG cells, AlphaScreen | alpha-DG glycosylation AlphaScreen (IIH6); 0% Pro5, 100% B10-LARGE cell signal | activation, % at 10 µM | actives 0.22% (n = 360,000) | AID 624168, 2012;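 active = activation of at least 8% versus controls, or a plate z-score of at least 8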;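 note: Pro5 are CHO cells carrying HIG-tagged alpha-DG that lacks glycosylation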
# HNF4A DNA FP: change in binding of human HNF4A to DNA, primary screen, biochemical, fluorescence polarization, FITC-DNA. activity change, % at 10 µM. 1 h. actives 0.3% (n = 360,000). AID 1224865, 2016; in the data active = activity change above about 30%, passing the limit was not always enough
# Rev-erbA confirm: modulators of Rev-erb alpha DNA binding, confirmation, biochemical, FITC-DNA, fluorescence polarization, single point | shares compounds with Rev-erbA mod | 90 min | activation, % at 25 µM | actives 61% (n = 3,000);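 active = activation at or above a set limit, or at least 3 SD above the negative control mean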
# RORg DNA counter: modulation of RORgamma DNA binding, dose response, counter-screen for Rev-erb alpha modulator project, biochemical, fluorescence polarization, FITC-DNA | shares compounds with Rev-erbA mod | purified RORgamma protein-FITC-DNA binding | IC50, µM | actives 8% (n = 910);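 active = Compounds whose fitted half-maximal concentration for disrupting protein-DNA binding is below 10 micromolar; the record names Rev-erb in its text, so the target is in doubt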
# Numbers stand for hits; – = inactive; · = no result shown.
SMILES,Rev-erbA mod,CSN inh,aDG glyco up,HNF4A DNA FP,Rev-erbA confirm,others
Cc1c[nH]c2cccc(-c3cc4ccccc4o3)c12,–,·,·,·,·,
Cc1cccc(CSc2nc3ccncc3n2CC(=O)Nc2cc(C)cc(C)c2)c1,29,–,–,–,13,
Cc1nn(Cc2ccccc2)c(C)c1NC(=O)CSc1nc(C2CC2)nc2c1cnn2-c1ccccc1,–,–,–,–,·,
CC(=O)OCC(=O)[C@@]1(O)[C@H](C)CC2C3CCC4=CC(=O)C=C[C@]4(C)[C@@]3(F)[C@@H](O)C[C@@]21C (stereo partly drawn),–,·,·,·,·,
Cc1ccc(N2C3=C(C(=O)CC(C)(C)C3)C(c3cn(C)nc3C)C3=C2CC(C)(C)CC3=O)cc1,–,–,–,–,·,
Cn1c(/C(C#N)=C(\O)c2ccc(Cl)s2)nc2ccccc21,50,–,–,–,–,
OCC(S)CS (stereo not drawn),–,·,·,·,·,
CCCCOc1ccc(C(=O)n2ccc3ccc(-c4ccc5ccn(Cc6ccccc6)c5c4)cc32)cc1,39.6,·,·,·,44.6,RORg DNA counter=–
Cc1ccc(S(=O)(=O)N2[C@@H](c3ccc(C(C)(C)C)cc3)C(C(=O)O)=CC[C@H]2c2ccc(Cl)c(Cl)c2)cc1,–,–,–,–,·,
C=CCNC(=O)Cn1nnc(-c2ccc(-c3ccc(OC)cc3)cc2)n1,39.3,–,–,–,–,
CCCCCC[C@@H](CC)CN(C(=O)Oc1ccccc1)c1ccccc1,–,·,·,·,·,
O=C(Nc1ccc2oc(-c3ccccc3F)nc2c1)c1cncc(Br)c1,–,–,–,–,·,
Cc1ccc2nsnc2c1NC(=O)Cc1ccc(Cl)cc1,50.8,–,–,–,–,
O=C(CCn1nnc(-c2cccs2)n1)NCc1ccco1,–,·,·,·,·,
CCOC(=O)C1=C(O)/C(=C/c2ccc(CNC(=O)C(=O)Nc3ccc(C)cc3)o2)N=C1C,–,–,–,–,·,
CCN1C(=O)/C(=C2/Sc3ccccc3N2CC)S/C1=N\c1ncn[nH]1,19,–,–,–,–,
Cn1c(C(=O)NC2CCCCCC2)cc2c(=O)n(C)c3ccccc3c21,47.6,–,–,–,26.0,
Cc1ccccc1OCCC(=O)Nc1ccc2c(C)cc(=O)oc2c1,23.1,–,–,–,–,
NC(=O)c1cc2cc(Cc3ccccc3Cl)ccc2oc1=O,20,–,–,–,–,
Cc1ccc(Cn2cc(CN3[C@@H](Cc4ccccc4)COc4cc(Br)ccc4S3(=O)=O)nn2)cc1,–,·,·,·,·,
CCCn1c(SCN2C(=O)c3ccccc3C2=O)nc2cc(Cl)ccc2c1=O,39,–,–,–,–,
COCCCN1C(=O)[C@H](CC(=O)NCC2CCCCC2)[C@]2(C(=O)OC)CCCCC=C12,–,·,·,·,·,
COc1ccc(C=C2NC(=S)NC2=O)cc1,–,–,–,–,·,
O=C(OCc1cc2ccccc2[nH]c1=O)c1cccs1,27,–,–,–,24,
N=C(N)c1ccc(Cl)cc1,–,–,–,–,·,
SMILES,Rev-erbA mod,CSN inh,aDG glyco up,HNF4A DNA FP,Rev-erbA confirm,others
COc1ccccc1NC(=O)c1oc2ccccc2c1NC(=O)c1ccco1,27.4,–,–,–,–,
Cc1cc(C)c2c(n1)nn1c(N3CCN(c4ccccc4)CC3)cc(C)nc21,40.2,–,–,–,26.3,
CSc1ccc(-c2ccc3c(c2)c(Sc2ccccc2)c(-c2ccccc2)n3C)cc1,17.5,–,–,–,24.9,
C/C(=N\NC(=O)CSc1nnc(-c2ccccc2)n1-c1ccc(C)cc1)c1ccc(-c2ccccc2)cc1,–,·,·,·,·,
CCCCCCn1cnc2c(c1=O)c1nc3ccccc3nc1n2Cc1cccs1,30.8,–,–,–,–,
COC(=O)COc1ccc(S(=O)(=O)Nc2ccc(C(N)=O)cc2)cc1C,–,–,–,–,·,
CCOC(=O)c1sc2nc(C(C)C)c3c(c2c1N)CC(C)(C)OC3,23,–,–,–,–,
CCc1ccc(C(=O)COC(=O)c2ccc(-c3nnc(-c4ccccc4)o3)cc2)cc1,23.5,–,–,–,–,
Cc1cccc(Nc2nc3c(S(=O)(=O)c4ccccc4)nnn3c3ccccc23)c1,39,–,–,–,–,
CN(CCNC(=O)c1cc2c(=O)n(C)c3ccccc3c2n1C)Cc1ccccc1,–,–,–,–,·,
CCCC(=O)OC12CCCN(C1)/C(=C/c1cccc(N(C)C)c1)C2 (stereo not drawn),–,·,·,·,·,
COc1ccc(/C=N\NC(=O)CN2CCN(Cc3ccccc3)CC2)cc1OCc1ccccc1,–,·,·,·,·,
O=C(c1cccc(F)c1)n1ccc2ccc(-c3ccc4ccn(Cc5ccccc5)c4c3)cc21,–,·,·,·,·,
COc1ccc(Cn2ccc3ccc(-c4ccc5ccn(Cc6ccc(C#N)cc6)c5c4)cc32)cc1,37.9,·,·,·,–,
O=C(Nc1ccc(F)cc1)N(Cc1cccs1)Cc1cc2cc3c(cc2[nH]c1=O)OCO3,–,–,–,–,·,
C[C@@H]1O[C@@H](n2c3ccc(Cl)cc3c3ccc4c5cc(Cl)ccc5[nH]c4c32)[C@H](O)[C@H](O)[C@H]1O,–,·,·,·,·,
COc1ccc2[nH]c3c(=O)n4c(nc3c2c1)SCC4,–,–,–,–,·,
